Experimental data reported in ChEMBL document CHEMBL4673384, “Studying Histone Deacetylase Inhibition and Apoptosis Induction of Psammaplin A Monomers with Modified Thiol Group” (ACS Med Chem Lett, 2021).
Active and inactive are the calls of the source. No cut-off for these calls is given here.

Legend:
HL-60 [1] = assay: Induction of apoptosis in human HL-60 cells assessed as early apoptotic cells at 20 uM incubated for 24 hrs by propidium iodide and annexin-V FITC staining based FACS analysis (reference value: 2.0 %); assay type: functional
HL-60 [2] = assay: Induction of apoptosis in human HL-60 cells assessed as necrotic cells at 40 uM incubated for 24 hrs by propidium iodide and annexin-V FITC staining based FACS analysis (reference value: 0.1 %); assay type: functional
HL-60 [3] = assay: Induction of apoptosis in human HL-60 cells assessed as cleavage of PARP at 20 uM after 24 hrs Western blot analysis; assay type: functional, cell-based
How it was run: (§1)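 HL-60 cells were treated for 24 h at the indicated concentrations, then analysed by Western blot. Blots were probed for cleavage of PARP and caspase-3, -8 and -9. Ac-H3, Ac-α-tubulin and β-actin were also detected, with β-actin as the loading reference.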

[4] = target: T1, Protein deacetylase HDAC6 (Homo sapiens, UniProt Q9UBN7); assay: Inhibition of recombinant full length C-terminal FLAG-tagged human HDAC6 expressed in baculovirus infected Sf9 cells using Boc-Lys(Ac)-AMC as substrate preincubated for 15 mins followed by substrate addition and measured after 60 mins by fluorescence based assay
T1 sequence (Q9UBN7 whole entry): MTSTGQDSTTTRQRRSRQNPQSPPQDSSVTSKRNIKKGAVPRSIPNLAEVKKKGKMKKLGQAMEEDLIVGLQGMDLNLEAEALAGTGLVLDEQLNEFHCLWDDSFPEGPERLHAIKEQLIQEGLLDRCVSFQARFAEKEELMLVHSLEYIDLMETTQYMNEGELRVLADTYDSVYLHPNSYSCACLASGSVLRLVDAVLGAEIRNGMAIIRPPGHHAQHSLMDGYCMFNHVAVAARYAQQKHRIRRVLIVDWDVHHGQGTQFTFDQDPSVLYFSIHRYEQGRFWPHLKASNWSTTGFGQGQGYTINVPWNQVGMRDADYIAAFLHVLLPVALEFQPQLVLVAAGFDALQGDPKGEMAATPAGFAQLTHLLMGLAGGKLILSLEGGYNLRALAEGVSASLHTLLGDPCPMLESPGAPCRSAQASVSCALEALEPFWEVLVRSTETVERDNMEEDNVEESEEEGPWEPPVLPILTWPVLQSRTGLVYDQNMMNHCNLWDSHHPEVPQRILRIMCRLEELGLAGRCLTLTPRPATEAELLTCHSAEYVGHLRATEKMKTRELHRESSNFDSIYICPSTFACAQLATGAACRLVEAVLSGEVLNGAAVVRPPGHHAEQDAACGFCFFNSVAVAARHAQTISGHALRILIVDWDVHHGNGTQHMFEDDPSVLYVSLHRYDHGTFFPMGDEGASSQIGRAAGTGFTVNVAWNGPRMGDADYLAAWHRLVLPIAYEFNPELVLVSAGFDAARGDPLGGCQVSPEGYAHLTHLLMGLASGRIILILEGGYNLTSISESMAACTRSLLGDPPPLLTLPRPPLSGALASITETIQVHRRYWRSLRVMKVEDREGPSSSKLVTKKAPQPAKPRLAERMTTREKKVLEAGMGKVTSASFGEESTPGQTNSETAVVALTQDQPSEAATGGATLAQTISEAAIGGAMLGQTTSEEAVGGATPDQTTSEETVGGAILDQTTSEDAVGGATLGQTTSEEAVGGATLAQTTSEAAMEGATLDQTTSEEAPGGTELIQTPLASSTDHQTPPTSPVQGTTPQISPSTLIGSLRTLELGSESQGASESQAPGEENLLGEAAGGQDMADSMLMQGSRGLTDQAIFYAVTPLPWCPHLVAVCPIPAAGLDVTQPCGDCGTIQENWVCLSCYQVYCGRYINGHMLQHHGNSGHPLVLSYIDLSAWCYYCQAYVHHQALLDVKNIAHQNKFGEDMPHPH

HL-60 [5] = assay: Induction of apoptosis in human HL-60 cells assessed as necrotic cells at 20 uM incubated for 24 hrs by propidium iodide and annexin-V FITC staining based FACS analysis (reference value: 0.1 %); assay type: functional
Histone deacetylase 2 [6] = target: T2, Histone deacetylase 2 (Homo sapiens, UniProt Q92769); assay: Inhibition of HDAC2 in human HL-60 cells assessed as increase in Ac-H3 level at 2 uM incubated for 24 hrs by Western blot analysis; assay type: cell-based
How it was run: (§2)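 Compound given to HL-60 cells for 24 h at the stated concentrations, then lysed. Acetyl-histone H3 and acetyl-α-tubulin levels were read by Western blot, with total H3, α-tubulin or β-actin as references.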

Histone deacetylase 2 [7] = target: T2, Histone deacetylase 2; assay: Inhibition of recombinant full length C-terminal FLAG-tagged human HDAC2 expressed in baculovirus infected Sf9 cells using Boc-Lys(Ac)-AMC as substrate preincubated for 15 mins followed by substrate addition and measured after 60 mins by fluorescence based assay
HL-60 [8] = assay: Induction of apoptosis in human HL-60 cells assessed as viable cells at 20 uM incubated for 24 hrs by propidium iodide and annexin-V FITC staining based FACS analysis (reference value: 96.3 %); assay type: functional; conditions: read-out: Activity
HL-60 [9] = assay: Induction of apoptosis in human HL-60 cells assessed as cleavage of caspase-8 at 20 uM after 24 hrs Western blot analysis; assay type: functional, cell-based; how it was run: as §1
HL-60 [10] = assay: Induction of apoptosis in human HL-60 cells assessed as cleavage of caspase-9 at 20 uM after 24 hrs Western blot analysis; assay type: functional, cell-based; how it was run: as §1
[11] = target: Histone deacetylase 3/Nuclear receptor corepressor 2 (HDAC3/NCoR2) (Homo sapiens, UniProt O15379); assay: Inhibition of C-terminal His-tagged recombinant human HDAC3 (1 to 428 residues)/N-terminal GST-tagged recombinant human NCoR2 (395 to 489 residues) co-expressed in baculovirus infected Sf9 cells using Boc-Lys(Ac)-AMC as substrate preincubated for 15 mins followed by substrate addition and measured after 60 mins by fluorescence based assay
HL-60 [12] = assay: Induction of apoptosis in human HL-60 cells assessed as early apoptotic cells at 40 uM incubated for 24 hrs by propidium iodide and annexin-V FITC staining based FACS analysis (reference value: 2.0 %); assay type: functional
Histone deacetylase 1 [13] = target: T3, Histone deacetylase 1 (Homo sapiens, UniProt Q13547); assay: Inhibition of recombinant full length C-terminal FLAG/His-tagged human HDAC1 expressed in baculovirus infected Sf9 cells using Boc-Lys(Ac)-AMC as substrate preincubated for 15 mins followed by substrate addition and measured after 60 mins by fluorescence based assay
[14] = target: Histone deacetylase 3 (Homo sapiens) (UniProt O15379); assay: Inhibition of HDAC3 in human HL-60 cells assessed as increase in Ac-H3 level at 20 uM incubated for 24 hrs by Western blot analysis; assay type: cell-based; how it was run: as §2
HL-60 [15] = assay: Induction of apoptosis in human HL-60 cells assessed as late apoptotic cells at 40 uM incubated for 24 hrs by propidium iodide and annexin-V FITC staining based FACS analysis (reference value: 1.7 %); assay type: functional
HL-60 [16] = assay: Induction of apoptosis in human HL-60 cells assessed as viable cells at 40 uM incubated for 24 hrs by propidium iodide and annexin-V FITC staining based FACS analysis (reference value: 96.3 %); assay type: functional; conditions: read-out: Activity
HL-60 [17] = assay: Induction of apoptosis in human HL-60 cells assessed as late apoptotic cells at 20 uM incubated for 24 hrs by propidium iodide and annexin-V FITC staining based FACS analysis (reference value: 1.7 %); assay type: functional
HL-60 [18] = assay: Growth inhibition of human HL-60 cells after 72 hrs by trypan blue dye based assay; assay type: functional
How it was run: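 HL-60 leukemia cells were exposed to compound for 72 h. Growth inhibition is reported as IG50 (half the growth inhibition concentration), as means plus SD of three independent experiments.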

Histone deacetylase 1 [19] = target: T3, Histone deacetylase 1; assay: Inhibition of HDAC1 in human HL-60 cells assessed as increase in Ac-H3 level at 2 uM incubated for 24 hrs by Western blot analysis; assay type: cell-based; how it was run: as §2
HL-60 [20] = assay: Induction of apoptosis in human HL-60 cells assessed as cleavage of caspase-3 at 20 uM after 24 hrs Western blot analysis; assay type: functional, cell-based; how it was run: as §1
A549 = assay: Antiproliferative activity against human A549 cells assessed as cell growth inhibition incubated for 96 hrs by MTT assay; assay type: functional
[21] = Antitumor activity against mouse LL/2 cells inoculated in C57BL/6J mouse assessed as tumor growth inhibition at 100 mg/kg, ip administered for 12 days; assay type: functional, Lewis lung carcinoma; design: scale not given: the % may be the effect or the level left; conditions: time 12 day
[22] = Toxicity in mouse LL/2 cells inoculated C57BL/6J mouse assessed as effect on body weight by measuring end body weight at 100 mg/kg, ip administered for 12 days and measured for every 2 days (reference value: 17.8 +/- 0.7 g); assay type: organism-based; conditions: in vivo, 288 h, time 12 day
MCF7 = assay: Antiproliferative activity against human MCF7 cells assessed as cell growth inhibition incubated for 96 hrs by MTT assay; assay type: functional
HCT-116 = assay: Antiproliferative activity against human HCT-116 cells assessed as cell growth inhibition incubated for 96 hrs by MTT assay; assay type: functional
[23] = Antitumor activity against mouse LL/2 cells inoculated in C57BL/6J mouse assessed as reduction of tumor weight at 100 mg/kg, ip administered for 12 days and measured at day 14 (reference value: 1.2 +/- 0.3 g); assay type: functional, Lewis lung carcinoma; conditions: time 12 day
[24] = Antiproliferative activity against mouse LL/2 cells assessed as cell growth inhibition incubated for 96 hrs by MTT assay; assay type: functional, Lewis lung carcinoma
[25] = Toxicity in mouse LL/2 cells inoculated C57BL/6J mouse assessed as effect on body weight by measuring initial body weight at 100 mg/kg, ip administered for 12 days and measured for every 2 days (reference value: 18.6 +/- 0.8 g); assay type: organism-based; conditions: in vivo, 288 h, time 12 day
HL-60 [26] = assay: Induction of apoptosis in human HL-60 cells assessed as early apoptotic cells at 2 uM incubated for 24 hrs by propidium iodide and annexin-V FITC staining based FACS analysis (reference value: 2.8 %); assay type: functional
[27] = target: T4, Protein deacetylase HDAC6 (Homo sapiens) (UniProt Q9UBN7); assay: Inhibition of HDAC6 in human HL-60 cells assessed as increase in acetylated alpha tubulin level at 0.5 uM after 24 hrs by Western blot analysis; assay type: cell-based; how it was run: as §2
T4 sequence (whole entry): T1 sequence (Q9UBN7 whole entry)

HL-60 [28] = assay: Induction of apoptosis in human HL-60 cells assessed as necrotic cells at 2 uM incubated for 24 hrs by propidium iodide and annexin-V FITC staining based FACS analysis (reference value: 0.3 %); assay type: functional
HL-60 [29] = assay: Induction of apoptosis in human HL-60 cells assessed as late apoptotic cells at 2 uM incubated for 24 hrs by propidium iodide and annexin-V FITC staining based FACS analysis (reference value: 4.8 %); assay type: functional

T2 sequence (Q92769 whole entry): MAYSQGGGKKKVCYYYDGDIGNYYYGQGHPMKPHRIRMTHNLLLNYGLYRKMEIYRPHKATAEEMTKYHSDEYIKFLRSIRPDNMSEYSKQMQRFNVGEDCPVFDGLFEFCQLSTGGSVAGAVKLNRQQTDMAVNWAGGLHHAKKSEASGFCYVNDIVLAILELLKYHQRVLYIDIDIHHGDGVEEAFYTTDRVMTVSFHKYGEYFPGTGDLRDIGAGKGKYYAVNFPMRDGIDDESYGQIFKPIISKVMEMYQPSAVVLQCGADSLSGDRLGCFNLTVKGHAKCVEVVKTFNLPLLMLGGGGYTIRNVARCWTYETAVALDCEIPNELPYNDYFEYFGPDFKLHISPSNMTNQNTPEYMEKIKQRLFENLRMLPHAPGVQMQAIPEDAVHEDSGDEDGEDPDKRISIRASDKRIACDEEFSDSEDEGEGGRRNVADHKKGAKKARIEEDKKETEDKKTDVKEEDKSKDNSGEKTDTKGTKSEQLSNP
Chain of Histone deacetylase 3/Nuclear receptor corepressor 2 (HDAC3/NCoR2) (O15379 whole entry, the tested form may be a part): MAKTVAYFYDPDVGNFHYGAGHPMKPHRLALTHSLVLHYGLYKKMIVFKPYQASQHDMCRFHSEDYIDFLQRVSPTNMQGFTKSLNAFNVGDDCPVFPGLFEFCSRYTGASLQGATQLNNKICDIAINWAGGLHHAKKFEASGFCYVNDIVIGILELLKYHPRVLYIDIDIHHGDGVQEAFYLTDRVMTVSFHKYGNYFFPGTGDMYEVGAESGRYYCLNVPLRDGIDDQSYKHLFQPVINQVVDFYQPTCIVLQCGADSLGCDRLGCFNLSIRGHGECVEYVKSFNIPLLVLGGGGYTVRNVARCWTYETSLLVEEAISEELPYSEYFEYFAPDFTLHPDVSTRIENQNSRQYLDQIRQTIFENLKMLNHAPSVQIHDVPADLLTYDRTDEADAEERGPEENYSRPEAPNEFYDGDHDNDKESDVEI
Chain of Histone deacetylase 3/Nuclear receptor corepressor 2 (HDAC3/NCoR2) (Q9Y618 whole entry, further chain, the tested form may be a part): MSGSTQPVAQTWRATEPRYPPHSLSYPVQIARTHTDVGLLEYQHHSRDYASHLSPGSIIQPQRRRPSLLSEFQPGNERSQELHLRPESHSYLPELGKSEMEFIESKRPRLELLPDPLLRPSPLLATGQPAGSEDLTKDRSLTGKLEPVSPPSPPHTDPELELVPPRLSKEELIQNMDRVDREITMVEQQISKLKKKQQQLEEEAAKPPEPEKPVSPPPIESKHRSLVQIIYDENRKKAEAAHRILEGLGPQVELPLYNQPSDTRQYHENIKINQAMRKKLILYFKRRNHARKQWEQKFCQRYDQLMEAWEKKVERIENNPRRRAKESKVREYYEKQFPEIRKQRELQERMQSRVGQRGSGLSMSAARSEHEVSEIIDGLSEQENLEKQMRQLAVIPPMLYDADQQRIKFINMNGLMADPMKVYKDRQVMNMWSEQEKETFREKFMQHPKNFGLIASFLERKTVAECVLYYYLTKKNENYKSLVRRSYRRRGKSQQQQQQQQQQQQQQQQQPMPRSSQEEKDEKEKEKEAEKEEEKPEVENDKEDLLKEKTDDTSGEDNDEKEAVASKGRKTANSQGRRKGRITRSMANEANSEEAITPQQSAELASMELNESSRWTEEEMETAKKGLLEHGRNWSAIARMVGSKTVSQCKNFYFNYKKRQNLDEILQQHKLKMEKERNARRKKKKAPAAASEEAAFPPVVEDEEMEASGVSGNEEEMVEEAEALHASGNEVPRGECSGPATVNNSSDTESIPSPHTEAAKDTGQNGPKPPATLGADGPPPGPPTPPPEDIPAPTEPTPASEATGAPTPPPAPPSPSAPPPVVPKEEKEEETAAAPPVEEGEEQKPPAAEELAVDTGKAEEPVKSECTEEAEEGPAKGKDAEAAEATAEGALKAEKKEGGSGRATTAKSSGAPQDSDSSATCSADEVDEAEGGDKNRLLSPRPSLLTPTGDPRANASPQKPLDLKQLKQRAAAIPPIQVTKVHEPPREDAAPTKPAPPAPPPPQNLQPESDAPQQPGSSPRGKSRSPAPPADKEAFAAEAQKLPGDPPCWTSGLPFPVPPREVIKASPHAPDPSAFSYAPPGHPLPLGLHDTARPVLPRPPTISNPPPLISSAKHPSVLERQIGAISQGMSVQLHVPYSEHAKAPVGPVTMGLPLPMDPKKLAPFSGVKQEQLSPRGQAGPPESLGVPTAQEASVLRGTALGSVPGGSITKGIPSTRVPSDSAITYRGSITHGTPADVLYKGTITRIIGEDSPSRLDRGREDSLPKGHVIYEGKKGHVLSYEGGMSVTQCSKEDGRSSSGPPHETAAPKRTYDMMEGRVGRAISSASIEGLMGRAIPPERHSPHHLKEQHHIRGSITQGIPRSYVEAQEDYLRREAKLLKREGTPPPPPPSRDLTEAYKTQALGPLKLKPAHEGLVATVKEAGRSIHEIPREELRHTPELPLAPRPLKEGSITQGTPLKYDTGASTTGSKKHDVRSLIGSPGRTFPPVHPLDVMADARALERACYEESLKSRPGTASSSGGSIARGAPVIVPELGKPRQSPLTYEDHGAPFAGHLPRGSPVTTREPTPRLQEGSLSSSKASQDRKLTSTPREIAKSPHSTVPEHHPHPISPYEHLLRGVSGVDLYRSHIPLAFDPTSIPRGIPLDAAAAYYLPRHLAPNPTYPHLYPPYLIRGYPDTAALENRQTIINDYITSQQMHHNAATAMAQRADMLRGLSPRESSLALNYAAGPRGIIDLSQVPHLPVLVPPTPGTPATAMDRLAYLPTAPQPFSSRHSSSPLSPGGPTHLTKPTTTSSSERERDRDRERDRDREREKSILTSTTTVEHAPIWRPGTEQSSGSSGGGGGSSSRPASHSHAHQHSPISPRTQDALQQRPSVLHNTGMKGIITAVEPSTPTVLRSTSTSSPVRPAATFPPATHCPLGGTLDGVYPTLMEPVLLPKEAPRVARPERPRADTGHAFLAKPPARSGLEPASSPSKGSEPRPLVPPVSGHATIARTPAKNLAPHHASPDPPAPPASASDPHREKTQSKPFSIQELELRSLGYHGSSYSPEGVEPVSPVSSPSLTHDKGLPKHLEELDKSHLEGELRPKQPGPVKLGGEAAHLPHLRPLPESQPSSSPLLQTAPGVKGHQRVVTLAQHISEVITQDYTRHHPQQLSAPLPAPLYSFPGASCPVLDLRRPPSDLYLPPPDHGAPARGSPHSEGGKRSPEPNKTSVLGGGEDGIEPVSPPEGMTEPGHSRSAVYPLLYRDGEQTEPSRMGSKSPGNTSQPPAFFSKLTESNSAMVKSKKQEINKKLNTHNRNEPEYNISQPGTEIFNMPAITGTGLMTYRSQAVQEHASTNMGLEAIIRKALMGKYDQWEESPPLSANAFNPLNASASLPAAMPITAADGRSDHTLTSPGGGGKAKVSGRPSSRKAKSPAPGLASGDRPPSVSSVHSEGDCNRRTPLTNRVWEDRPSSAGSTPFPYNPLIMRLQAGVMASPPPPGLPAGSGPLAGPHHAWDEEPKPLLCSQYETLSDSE
T3 sequence (Q13547 whole entry): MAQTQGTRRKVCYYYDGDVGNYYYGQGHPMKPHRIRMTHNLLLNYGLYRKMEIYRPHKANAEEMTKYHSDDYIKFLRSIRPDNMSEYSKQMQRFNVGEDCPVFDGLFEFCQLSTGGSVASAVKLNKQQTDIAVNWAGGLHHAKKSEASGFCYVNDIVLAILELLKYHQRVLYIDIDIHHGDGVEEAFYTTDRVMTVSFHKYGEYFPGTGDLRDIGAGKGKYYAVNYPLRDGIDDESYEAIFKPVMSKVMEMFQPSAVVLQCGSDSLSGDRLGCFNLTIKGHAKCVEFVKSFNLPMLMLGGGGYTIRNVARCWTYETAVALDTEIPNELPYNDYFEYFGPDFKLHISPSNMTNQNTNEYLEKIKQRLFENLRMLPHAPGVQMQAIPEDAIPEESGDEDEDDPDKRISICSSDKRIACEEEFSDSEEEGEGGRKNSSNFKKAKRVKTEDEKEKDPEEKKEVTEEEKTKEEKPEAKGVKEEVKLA
Chain of Histone deacetylase 3 (Homo sapiens) (O15379 whole entry): as the sequence (O15379 whole entry, the tested form may be a part) above

SMILES | Activity (HL-60 [1]) | Activity (HL-60 [2]) | Activity (HL-60 [3]) | IC50 [4] | Activity (HL-60 [5]) | inhibition (Histone deacetylase 2 [6]) | IC50 (Histone deacetylase 2 [7]) | viability at 20 µM (HL-60 [8]) | Activity (HL-60 [9]) | Activity (HL-60 [10]) | IC50 [11] | Activity (HL-60 [12]) | IC50 (Histone deacetylase 1 [13]) | inhibition [14] | Activity (HL-60 [15]) | viability at 40 µM (HL-60 [16]) | Activity (HL-60 [17]) | IG50 (HL-60 [18]) | inhibition (Histone deacetylase 1 [19]) | Activity (HL-60 [20]) | other results
Nc1ccccc1NC(=O)CCCCCCNC(=O)/C(Cc1ccc(O)c(Br)c1)=N/O | 1.7% | 0.6% | inactive | > 1000 nM | 0.1% | inactive | > 1000 nM | 94.2% | inactive | inactive | 130 nM | 3.1% | > 1000 nM | Active | 8.4% | 87.9% | 4% | 14 µM | inactive | inactive | 
Nc1ccccc1NC(=O)CCCCCCCNC(=O)/C(Cc1ccc(O)c(Br)c1)=N/O |  |  |  | > 1000 nM |  |  | > 1000 nM |  |  |  | 170 nM |  | > 1000 nM |  |  |  |  | 5.2 µM |  |  | IG50 (A549): 26 µM; Activity [21]: 36.5%; Activity [22]: 18.5 g; IG50 (MCF7): 17.9 µM; IG50 (HCT-116): 11.9 µM; Activity [23]: 0.8 g; IG50 [24]: 12.2 µM; Activity [25]: 18.6 g
Nc1ccccc1NC(=O)CCCCCNC(=O)/C(Cc1ccc(O)c(Br)c1)=N/O | 1.5% | 0.4% | inactive | > 1000 nM | 0.1% | inactive | > 1000 nM | 95.6% | inactive | inactive | 180 nM | 3.8% | > 1000 nM | Active | 10.2% | 85.7% | 2.8% | 14.3 µM | inactive | inactive | 
Nc1cc(F)ccc1NC(=O)/C=C/c1cnn(C/C=C/c2ccccc2)c1 | 3% | 2.9% |  |  | 0.5% |  |  | 89.3% |  |  |  | 4.8% |  |  | 17.2% | 75.1% | 7.2% | 6.1 µM | inactive |  | IG50 (A549): 28.3 µM; IG50 (MCF7): 30 µM; IG50 (HCT-116): 22 µM; IG50 [24]: 10.8 µM
O=C(CCCCCCC(=O)Nc1ccc([C@H]2O[C@@H](CSc3nc(-c4ccccc4)c(-c4ccccc4)o3)C[C@@H](c3ccc(CO)cc3)O2)cc1)NO [TUBACIN] |  |  |  |  |  |  |  |  |  |  |  |  |  |  |  |  |  |  |  |  | Activity (HL-60 [26]): 3.9%; inhibition [27]: Active; Activity (HL-60 [28]): 0.8%; Activity (HL-60 [29]): 8.8%
